Results of several laboratories.
Compare with care: the assays were run in different laboratories. pIC50: −log10 of the molar value.
Cell line: HepG2
Observed: cell growth or viability

SMILES | assay | conditions | endpoint | result
COc1ccc2c(c1)c1c(n2CO)CN2CCc3cc(OCc4ccccc4)c(OC)cc3C2C1 (stereo not drawn) | – | 20 µM, 24 h | viability | 88.9%
CCCCCCn1c(-c2cccc(Cl)c2)n[nH]c1=S | resazurin | 1 µM, 24 h | viability | 87%
Cc1[nH]c2ccc(Cl)cc2c(=O)c1-c1ccc(Oc2ccc(OC(F)(F)F)cc2)nc1 | resazurin | – | pIC50 | < 5.00
CC(=O)OC1c2c(ccc3ccc(=O)oc23)OC(C)(C)C1OC(=O)C(C)(O)C(C)O (stereo not drawn) | WST-1 | – | pIC50 | 4.61
COC1=CC(c2ccc[nH]2)=NC1=Cc1ccc(CCCCCCCCCCCCO)[nH]1 | – | – | pIC50 | 5.21
COc1ccc(-c2nc3ncccn3c2NC(C)(C)CC(C)(C)C)cc1O | MTT | 25 µM, 48 h | viability | 77.7%
COc1cc2[nH]c(C)c(-c3ccc(Oc4ccc(C(F)(F)F)cc4)cc3)c(=O)c2cc1Cl | resazurin | – | pIC50 | < 5.00
CCCCCCCCCCCCCCCCOP(=O)([O-])OCC[N+](C)(C)C | MTS | 24 h | CC50 | > 20 µM
CC1=C(C)C(c2ccc[nH]2)=NC1=Cc1ccc(CCCCCCCCCC(C)O)[nH]1 (stereo not drawn) | – | – | pIC50 | 5.03
COc1cc2c(cc1OCc1ccccc1F)C1Cc3c(n(CO)c4ccccc34)CN1CC2 (stereo not drawn) | – | 5 µM, 24 h | viability | 119%
COc1cc2[nH]c(C)c(-c3ccc(Oc4ccc(C(F)(F)F)cn4)cc3)c(=O)c2cc1Cl | resazurin | – | pIC50 | < 5.00
N=C(N/N=C/c1ccccc1)N/N=C/c1ccccc1F | resazurin | 24 h | pIC50 | 4.22
COc1ccc2c(c1)c1c(n2CO)CN2CCc3cc(OC)c(OCC(F)(F)F)cc3C2C1 (stereo not drawn) | – | 10 µM, 24 h | viability | 96.6%
COC1=CC(c2ccco2)=NC1=Cc1ccc(CCCCCCCCCC(C)O)[nH]1 (stereo not drawn) | – | – | pIC50 | < 4.00
COc1ccc2c(c1)c1c(n2CO)CN2CCc3cc(OC)c(OCc4ccc(F)cc4)cc3C2C1 (stereo not drawn) | – | 20 µM, 24 h | viability | 104%
CC(=O)O[C@@H]1c2c(ccc3ccc(=O)oc23)OC(C)(C)[C@@H]1OC(=O)C1(C)OC1C (stereo partly drawn) | WST-1 | – | pIC50 | 4.68
COc1cccc2c1C(=O)c1c(O)c3c(c(O)c1C2=O)C[C@@](O)(C(=O)CO)C[C@@H]3O[C@H]1C[C@H](N)[C@H](O)[C@H](C)O1 | MTT | 25 µM, 48 h | viability | 31.4%
CNc1cccc2cc(C(=O)NCc3ccc(C(=O)O)cc3)c(=O)[nH]c12 | CCK-8 | 50 µM, 48 h | cell death | 18%
COc1ccc(CCN2CCC(Nc3nc4ccccc4n3Cc3ccc(F)cc3)CC2)cc1 | resazurin | 1 µM, 24 h | viability | 113%
COC1=CC(c2ccc[nH]2)=NC1=Cc1ccc(CCCCCCCCCCO)[nH]1 | – | – | pIC50 | 4.94
CC(C)(C)CC(C)(C)Nc1c(-c2ccccc2)nc2ncccn12 | MTT | 25 µM, 48 h | viability | 67.4%
COc1cc2[nH]c(C)c(-c3ccc(Oc4ccc(F)cc4)cc3)c(=O)c2cc1Cl | resazurin | – | pIC50 | < 5.00
COc1ccc2cc3[n+](cc2c1OC)CCc1cc2c(cc1-3)OCO2 | – | 10 µM, 24 h | viability | 102%
CNc1cccc2cc(C(=O)NCCc3cccc(C(=O)O)c3)c(=O)[nH]c12 | CCK-8 | 10 µM, 48 h | cell death | 5.9%
